Test results: ChEMBL document CHEMBL4613246, “Antimycobacterial Rufomycin Analogues from Streptomyces atratus Strain MJM3502” (J Nat Prod, 2020)
Starred links: 1 amine or outer side, 2 acyl side, 3 side chain; linkers in the order of their positions; H or OH if unused. Non-standard residues stand in square brackets, D forms with d. Residues, ends and D or L forms follow the SMILES beside them. Trp(1-CMe2(2S-oxiranyl)) = CC(C)([C@H]1CO1)n1cc(C[C@H](N)C(=O)O)c2ccccc21; Trp(1-(1,1-Me2-allyl)) = C=CC(C)(C)n1cc(C[C@H](N)C(=O)O)c2ccccc21; X3 = CC(C)([C@H](O)CCl)n1cc(C[C@H](N[*:1])C(=O)[*:2])c2ccccc21; Tyr(3-NO2) = N[C@@H](Cc1ccc(O)c([N+](=O)[O-])c1)C(=O)O; X1 = COC(OC)C(C)C[C@@H](C(=O)[*:2])N(C)[*:1]; X2 = C[C@H](CO)C[C@@H](C(=O)[*:2])N(C)[*:1]; Gly(E-crotyl) = C/C=C/C[C@H](N)C(=O)O; NMeL = CN[C@@H](CC(C)C)C(=O)O

Tests used:
[1] = system: Mycobacterium tuberculosis; experiment: Bactericidal activity against Mycobacterium tuberculosis H37Rv harboring LuxAB gene assessed as reduction in microbial growth by measuring reduction in relative luminescence units after 14 days by luminometric method; assay type: functional; conditions: 336 h
How it was run: (§1)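 Viability was read from an H37Rv luminescent reporter strain carrying plasmid pMV306hsp+LuxAB+G13+CDE. It was incubated with compound for two weeks, with luminescence read on days 7 and 14.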

[2] = system: Mycobacterium tuberculosis; experiment: Bactericidal activity against Mycobacterium tuberculosis H37Rv harboring LuxAB gene assessed as reduction in microbial growth by measuring reduction in relative luminescence units after 7 days by luminometric method; assay type: functional; conditions: 168 h; how it was run: as §1

SMILES | MBC [1] | MBC [2]
C/C=C/C[C@@H]1NC(=O)[C@H](CC(C)C)N2C(=O)[C@H](C[C@](C)(O)[C@H]2O)N(C)C(=O)[C@H](C)NC(=O)[C@H](Cc2ccc(O)c([N+](=O)[O-])c2)NC(=O)[C@H](CC(C)C)N(C)C(=O)[C@H](Cc2cn(C(C)(C)[C@H]3CO3)c3ccccc23)NC1=O | 4.6 µM | > 10 µM
C/C=C/C[C@@H]1NC(=O)[C@H](CC(C)C)N2C(=O)[C@H](CC(C)[C@H]2O)N(C)C(=O)[C@H](C)NC(=O)[C@H](Cc2ccc(O)c([N+](=O)[O-])c2)NC(=O)[C@H](CC(C)C)N(C)C(=O)[C@H](Cc2cn(C(C)(C)[C@H]3CO3)c3ccccc23)NC1=O (some centres undefined) | 0.88 µM | > 10 µM
C/C=C/C[C@@H]1NC(=O)[C@H](CC(C)C)N2C(=O)[C@H](C[C@@H](C)[C@H]2O)N(C)C(=O)[C@H](C)NC(=O)[C@H](Cc2ccc(O)c([N+](=O)[O-])c2)NC(=O)[C@H](CC(C)C)N(C)C(=O)[C@H](Cc2cn(C(C)(C)[C@H](O)CO)c3ccccc23)NC1=O | 0.58 µM | > 10 µM
C=CC(C)(C)n1cc(C[C@@H]2NC(=O)[C@H](C/C=C/C)NC(=O)[C@H](CC(C)C)NC(=O)[C@H](CC(C)C)N(C)C(=O)[C@H](C)NC(=O)[C@H](Cc3ccc(O)cc3)NC(=O)[C@H](CC(C)C)N(C)C2=O)c2ccccc21 (HELM PEPTIDE1{A.[meL].L.[C/C=C/C[C@H](N[*:1])C(=O)[*:2]].[C=CC(C)(C)n1cc(C[C@H](N[*:1])C(=O)[*:2])c2ccccc21].[meL].Y}$PEPTIDE1,PEPTIDE1,1:R1-7:R2$$$V2.0) | 5.2 µM | > 10 µM
C=CC(C)(C)n1cc(C[C@@H]2NC(=O)[C@H](C/C=C/C)NC(=O)[C@H](CC(C)C)NC(=O)[C@H](CC(C)C)N(C)C(=O)[C@H](C)NC(=O)[C@H](Cc3ccc(O)c([N+](=O)[O-])c3)NC(=O)[C@H](CC(C)C)N(C)C2=O)c2ccccc21 (cyclo(A[NMeL]L[Gly(E-crotyl)][Trp(1-(1,1-Me2-allyl))][NMeL][Tyr(3-NO2)])) | 4.5 µM | > 10 µM
C/C=C/C[C@@H]1NC(=O)[C@H](CC(C)C)NC(=O)[C@H](CC(C)C)N(C)C(=O)[C@H](C)NC(=O)[C@H](Cc2ccc(O)c([N+](=O)[O-])c2)NC(=O)[C@H](CC(C)C)NC(=O)[C@H](Cc2cn(C(C)(C)[C@H]3CO3)c3ccccc23)NC1=O (cyclo(A[NMeL]L[Gly(E-crotyl)][Trp(1-CMe2(2S-oxiranyl))]L[Tyr(3-NO2)])) | 2.2 µM | > 10 µM
C/C=C/C[C@@H]1NC(=O)[C@H](CC(C)C)NC(=O)[C@H](CC(C)C)N(C)C(=O)[C@H](C)NC(=O)[C@H](Cc2ccc(O)c([N+](=O)[O-])c2)NC(=O)[C@H](CC(C)C)N(C)C(=O)[C@H](Cc2cn(C(C)(C)[C@H]3CO3)c3ccccc23)NC1=O (cyclo(A[NMeL]L[Gly(E-crotyl)][Trp(1-CMe2(2S-oxiranyl))][NMeL][Tyr(3-NO2)])) | 1 µM | > 10 µM
C/C=C/C[C@@H]1NC(=O)[C@H](CC(C)C)NC(=O)[C@H](CC(C)C)N(C)C(=O)[C@H](C)NC(=O)[C@H](Cc2ccc(O)c([N+](=O)[O-])c2)NC(=O)[C@H](CC(C)C)N(C)C(=O)[C@H](Cc2cn(C(C)(C)[C@H](O)CCl)c3ccccc23)NC1=O (cyclo(A[NMeL]L[Gly(E-crotyl)][X3][NMeL][Tyr(3-NO2)])) | 3.1 µM | > 10 µM
C/C=C/C[C@@H]1NC(=O)[C@H](CC(C)C)NC(=O)[C@H](CC(C)C(OC)OC)N(C)C(=O)[C@H](C)NC(=O)[C@H](Cc2ccc(O)c([N+](=O)[O-])c2)NC(=O)[C@H](CC(C)C)N(C)C(=O)[C@H](Cc2cn(C(C)(C)[C@H]3CO3)c3ccccc23)NC1=O (stereo partly drawn) (cyclo(A[X1]L[Gly(E-crotyl)][Trp(1-CMe2(2S-oxiranyl))][NMeL][Tyr(3-NO2)])) | 1.1 µM | > 10 µM
C=CC(C)(C)n1cc(C[C@@H]2NC(=O)[C@H](C/C=C/C)NC(=O)[C@H](CC(C)C)NC(=O)[C@H](C[C@H](C)CO)N(C)C(=O)[C@H](C)NC(=O)[C@H](Cc3ccc(O)c([N+](=O)[O-])c3)NC(=O)[C@H](CC(C)C)N(C)C2=O)c2ccccc21 (cyclo(A[X2]L[Gly(E-crotyl)][Trp(1-(1,1-Me2-allyl))][NMeL][Tyr(3-NO2)])) | 9.6 µM | > 10 µM
NNC(=O)c1ccncc1 [ISONIAZID] | 4 µM | 0.99 µM
CO[C@H]1/C=C/O[C@@]2(C)Oc3c(C)c(O)c4c(O)c(c(/C=N/N5CCN(C)CC5)c(O)c4c3C2=O)NC(=O)/C(C)=C\C=C\[C@H](C)[C@H](O)[C@@H](C)[C@@H](O)[C@@H](C)[C@H](OC(C)=O)[C@@H]1C [RIFAMPIN] | 0.12 µM | 0.24 µM
